From PubChem
A selection: hits, their analogues and other compounds. The true share with any hit is near 2.2%.
Jurkat NFkB inh: inhibitors of the PMA/ionomycin-induced NF-kB reporter in Jurkat cells; PMA/ionomycin-induced NF-kB luciferase reporter, luminescence; inhibition, % at 4 µM; 0.53% of 330,000 active; AID 435003; in the data active = inhibition above about 50%
miR122 inh: inhibitors of miR-122 in Huh7 cells. Huh7 miR-122 Renilla luciferase sensor, 48 h; neutral wells = 0, positive control = 100. activation (reporter increase), % at 12.5 µM. 0.3% of 340,000 active;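 active = mean replicate activation score at least 90 and every replicate individually at or above 90; inconclusive = only one of the two criteria met; inactive = neither criterion met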;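 also: higher luciferase means less miR-122 activity so hits act as miR-122 inhibitors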
NR2E3 ag-1: agonists of human nuclear receptor NR2E3. 0.12% of 320,000 active. GST-NR2E3/biotin-RetCOR TR-FRET, 1536-well. inhibition of corepressor binding, % at 4.78 µM. AID 2300;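 active = percent inhibition above the cutoff of mean plus 3 SD of all tested compounds, set per screening campaign, cut at about 20% in these data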;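 also: 0% = DMSO wells and 100% = biotin wells as full block of FRET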
Target sequence (Q9Y5X4 whole entry, looked up): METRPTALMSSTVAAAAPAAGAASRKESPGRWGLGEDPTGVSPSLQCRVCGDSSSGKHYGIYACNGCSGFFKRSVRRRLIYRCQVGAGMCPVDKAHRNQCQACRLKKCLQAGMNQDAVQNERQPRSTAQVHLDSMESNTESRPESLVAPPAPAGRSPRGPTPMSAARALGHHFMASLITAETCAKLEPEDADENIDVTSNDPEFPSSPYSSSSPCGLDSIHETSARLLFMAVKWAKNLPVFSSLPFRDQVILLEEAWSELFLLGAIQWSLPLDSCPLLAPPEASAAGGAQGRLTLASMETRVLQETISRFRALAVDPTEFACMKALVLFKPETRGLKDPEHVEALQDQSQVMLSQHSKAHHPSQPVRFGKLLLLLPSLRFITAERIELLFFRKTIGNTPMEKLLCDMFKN
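System: GST-tagged NR2E3 plus biotinylated RetCOR corepressor; Buffer or medium: pH 7.5 Tris-based buffer; Probe or stimulus: RetCOR corepressor, biotinylated, 7 nM; Doses: compound at 4.8 µM, single dose; Schedule: 5 h incubation at 4 °C; Technique: time-resolved FRET; Evaluation: percent inhibition of TR-FRET ratio; Replication: one well per compound, singlicate testing.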
FGF22 binding: FGF22 (human) thermal shift binding | recombinant FGF22 thermal shift, SYPRO orange fluorescence; percent of sucrose octasulfate shift, DMSO zero | 1.5% of 340,000 active | activity (Tm shift, normalised), % at 9.99 µM | AID 651658;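 active = mean Tm shift, scaled 0 neutral to 100 positive control, at about 1.3% or above, every replicate too, limit read from the data; inconclusive = no clear call, values can overlap the other calls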
Target sequence (Q9HCT0 whole entry, looked up): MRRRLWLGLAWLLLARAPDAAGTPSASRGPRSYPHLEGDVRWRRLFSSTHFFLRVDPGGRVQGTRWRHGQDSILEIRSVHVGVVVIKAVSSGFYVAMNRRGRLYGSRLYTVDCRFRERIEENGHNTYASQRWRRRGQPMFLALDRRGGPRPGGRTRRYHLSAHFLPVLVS
NR2E3 ag-2: activates human NR2E3 receptor. CHO-S Gal4-NCOR/VP16-NR2E3 two-hybrid, luciferase. 0.35% of 360,000 active. AID 602229. inhibition of corepressor binding, % at 3.98 µM;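 active = inhibition above the mean of all tested compounds plus 3 SD, cut at about 70% in these data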;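 also: 0% = DMSO with NR2E3 transfected cells and 100% = cells lacking NR2E3 construct; higher means lower luciferase signal from less NR2E3 corepressor binding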
697 NFkB inh: inhibitors of the PMA/ionomycin-induced NF-kB reporter in 697 B cells | 697 B-cell NF-kB luciferase reporter, 16 h | 0.33% of 330,000 active | inhibition, % at 4 µM | AID 435022; in the data active = inhibition above about 35%
697 NFkB conf: lowers PMA/ionomycin-induced NF-kB signal in 697 B cells; 35% of 2,000 active; 697 B-cell NF-kB luciferase, 16 h; shares compounds with 697 NFkB inh; inhibition, % at 4 µM; AID 449746; in the data active = inhibition mostly above about 28%, no sharp cut-off; inactive = mostly below about 22%
Starred values were filed as active, the others as inactive; i = inactive; ? = inconclusive; · = no result shown; [ ] = remark or other dose.

SMILES	Jurkat NFkB inh	miR122 inh	NR2E3 ag-1	FGF22 binding	NR2E3 ag-2	697 NFkB inh	697 NFkB conf
Cc1ccc(C(=O)c2cccc(N)c2)cc1C	-5	59	-1	0	15	37*	-12
CS(=O)(=O)Nc1ccc2c(c1)[C@H]1C[C@H](CC(=O)NCc3ccncc3)O[C@@H](CO)[C@H]1O2	·	0[16.7 µM]	·	-1	·	·	·
O=C(NC[C@@H]1[C@@H](c2ccccc2)[C@@H](CO)N1CC1CCCC1)c1ccccc1	·	6[16.7 µM]	·	0	·	·	·
O=C(C[C@H]1CC[C@@H]2[C@H](COC[C@@H](O)CN2C(=O)Nc2cc(Cl)cc(Cl)c2)O1)NCC1CC1	·	3[16.7 µM]	·	0	·	·	·
CCOC(=O)c1c2c(n(Cc3ccccc3)c1C)C(=O)C(=O)c1ccccc1-2	·	·	·	0	28	·	·
COc1cccc(CNC(=O)C[C@@H]2CC[C@@H]3[C@H](COc4ccc(NS(=O)(=O)c5ccccc5F)cc4C(=O)N3C)O2)c1	·	-10[16.7 µM]	·	0	·	·	·
CCCOc1ccc(/C=C/C(=O)O)cc1OC	-3	0	-2	0	-3	10	·
O=C(O)CCNC(=O)c1ccc(Br)o1	-3	1	0	·	-30	13	·
COC(=O)c1ccc(-c2nc3cc(Cl)c(N)cc3s2)cc1	-138	9	3	·	-103	-258	-83
COc1cc(/C=N/NC(=O)C2CC(=O)N(c3ccc(C)cc3)C2)cc(OC)c1OC (centres undefined)	12	-1	-6	0	-5	35	21
CN(C)C(=O)c1ccc(-c2ccc([C@@H]3[C@@H](CO)N4CCCCN(C(=O)C5CC5)C[C@@H]34)cc2)cc1	·	-7[16.7 µM]	·	0	·	·	·
COc1cc2oc(-c3ccc(O)cc3)cc(=O)c2c(OC)c1O	3	·	·	-1	-27	14	·
COc1ccc(-c2n(Cc3ccccc3)c3ccccc3[n+]2Cc2ccccc2)cc1	45	·	-1	0	-18	41*	33*
Cc1ccccc1-c1nc2sc3c(c2c(=O)n1N)CCCC3	-100	-7	-2	·	-37	-276	-229
CCOc1ccc(-c2nnc(SCC(=O)NC3CC3)o2)cc1	-29	-5	0	0	-10	60*	56*
COCCCNC(=S)N1CCN(c2nc(-c3ccccc3)cs2)CC1	2	·	3	0	-1	3	·
COc1ccc(CCNC(=O)Cn2c(=O)n(-c3cc(F)ccc3F)c(=O)c3sccc32)cc1OC	-3	-6	-2	-1	-21	43*	18
CCOc1ccc2c(c1)C(C)=CC(C)(C)N2S(=O)(=O)c1ccc(F)cc1	38	13	-5	0	-21	10	·
Cc1ccc(S(=O)(=O)Nc2ccc3c(c2)C(=O)N([C@@H](C)CO)C[C@@H](C)[C@H](CN(C)S(=O)(=O)c2ccccc2)O3)cc1	·	3[16.7 µM]	·	0	·	·	·
O=c1cnn([C@@H]2O[C@H](CO)[C@@H](O)[C@H]2O)c(=O)[nH]1	4	-2	4	·	-5	i	i
O=C(c1ccco1)N1CCN(S(=O)(=O)c2ccc(Br)cc2)CC1	-11	-3	-1	0	-10	-4	·
O=C(CSc1nc2ncc(Cl)cc2[nH]1)Nc1cccc(F)c1	14	-5	0	0	36	-20	·
Brc1cc2[nH]cnc2c2ccccc12	-1	7	9	0	-18	39*	26
O=C(N/N=C/c1sc(N2CCOCC2)nc1-c1ccccc1)c1ccccc1Cl	35	4	1	1	7	27	·
COc1cc(C(=O)Nc2nc(OC)c(-c3ccccc3)c(OC)n2)cc(OC)c1OC	19	-3	0	·	15	38*	20
SMILES	Jurkat NFkB inh	miR122 inh	NR2E3 ag-1	FGF22 binding	NR2E3 ag-2	697 NFkB inh	697 NFkB conf
C[C@H]1CN([C@@H](C)CO)C(=O)c2cc(-c3cccnc3)cnc2O[C@H]1CN(C)C(=O)Nc1ccc2c(c1)OCO2	·	-6[16.7 µM]	·	0	·	·	·
Cc1ccc(NC(=O)Cn2ccsc2=N)c([N+](=O)[O-])c1	4	·	3	43	-12	30	·
Cc1ccc(C(=O)NNC(=O)CCCN2C(=O)/C(=C/c3ccccc3Cl)SC2=S)cc1	19	2	4	·	-2	44*	41*
CCc1c(C(=O)NC2CCCc3ccccc32)[nH]c(C)c1C(C)=O (centres undefined)	-27	?	3	0	-11	-301	-16
OC(COC(c1ccccc1)c1ccccc1)CN1CCCCC1 (centres undefined)	-6	8	3	·	7	5	·
O=C(Nc1ccc2oc(-c3ccccc3)nc2c1)C1CCCO1 (centres undefined)	-112	·	0	0	-84	-157	·
Cc1cc(/C=N/n2cnnc2)c(C)n1-c1ccc(Cl)cc1	19	·	3	·	1	18	·
Nc1cc(Cl)nc(N/N=C/c2ccc([N+](=O)[O-])cc2)n1	2	1	-1	·	-25	41*	11
COc1cccc(/C=C2\SC(=S)N(CCCC(=O)NC3=NCCS3)C2=O)c1	14	·	2	0	6	42*	51*
CC(C)c1ccc(S(=O)(=O)c2nnn3c2nc(N2CCCCC2)c2ccccc23)cc1	6	·	3	·	-15	-8	·
COc1cc(NC(=O)c2ccco2)c(OC)cc1NC(=O)c1cc(OC)c(OC)c(OC)c1	6	-22	3	·	-30	41*	33*
C[C@H](CO)N1C[C@H](C)[C@@H](CN(C)C(=O)Nc2cccc3ccccc23)Oc2ccc(NS(C)(=O)=O)cc2CC1=O	·	·	·	0	·	·	·
CC(C)CC(N)c1csc(Nc2ccccn2)n1 (centres undefined)	·	-9	·	0	-9	·	·
COc1ccc(NC(=O)N[C@@H]2CC[C@H](CCn3cc(-c4ccc(F)cc4)nn3)O[C@@H]2CO)cc1	·	·	·	0	·	·	·
CCCNC(=O)N1CC(=O)N2[C@@H](CO)[C@H](c3ccc(-c4cccc(C)c4)cc3)[C@@H]2C1	·	·	·	1	·	·	·
COc1cccc(OCc2nc3c4cnn(-c5ccccc5)c4ncn3n2)c1	12	-3	2	·	-17	12	·
COc1ccc(Cc2nc(-c3ccc(NC(=O)c4cccnc4)cc3)no2)cc1	-4	-1	-1	·	27	51*	33*
CO[C@H]1CN(C)C(=O)c2cc(NC(=O)C3CC3)ccc2OC[C@@H](C)N(CC2CCCC2)C[C@@H]1C	·	0[16.7 µM]	·	0	·	·	·
COc1ccc(/C=C2\SC(=S)N(CCC(=O)Nc3cccc(C(=O)O)c3)C2=O)cc1	-5	1	1	0	6	42*	39*
C[C@@H]1CN([C@@H](C)CO)S(=O)(=O)c2ccc(C3=CCCCC3)cc2O[C@@H]1CN(C)C(=O)C1CCC1	·	-14[16.7 µM]	·	0	·	·	·
CCC(CO)Oc1cc(NCc2ccccc2O)c2ncn(C(C)C)c2c1 (centres undefined)	-9	-6	·	0	-3	45*	46*
Cc1ccc2ccc(C3C(=O)c4ccccc4C3=O)nc2c1	-123	·	0	0	-89	-354	-176
